From ChEMBL document CHEMBL4689842, “EUbOPEN Chemogenomics Library wave 1” (2021)

System: Fibroblast
Experiment: Multiplex assay against human fibroblast
Type: toxicity, cell-based
Outline: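 Live cells were stained at seeding with Hoechst33342, BioTracker Green Microtubule Cytoskeleton Dye, MitoTracker Red and Annexin V Alexa Fluor 680. Following compound addition, they were imaged on a CQ1 microscope at 37°C and 5% CO2 and gated by CellPathfinder machine learning into Hoechst high-intensity objects or normal cells, with normal cells split into healthy, pyknosed or fragmented nuclei and pyknosed cells into mitotic or apoptotic. Tubulin, mitochondrial-mass and membrane-permeability phenotypes are per cents of healthy-nucleus cells.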

[1] = 12 h, 1 µM, compound concentration 1 uM, replicate 1
[2] = 12 h, 1 µM, compound concentration 1 uM, replicate 2
[3] = 12 h, 10 µM, compound concentration 10 uM, replicate 1
[4] = 12 h, 10 µM, compound concentration 10 uM, replicate 2
[5] = 24 h, 1 µM, compound concentration 1 uM, replicate 1
[6] = 24 h, 1 µM, compound concentration 1 uM, replicate 2
[7] = 24 h, 10 µM, compound concentration 10 uM, replicate 1
[8] = 24 h, 10 µM, compound concentration 10 uM, replicate 2
[9] = 48 h, 1 µM, compound concentration 1 uM, replicate 1
[10] = 48 h, 1 µM, compound concentration 1 uM, replicate 2
[11] = 48 h, 10 µM, compound concentration 10 uM, replicate 1
[12] = 48 h, 10 µM, compound concentration 10 uM, replicate 2

CCCn1c(=O)c2[nH]c(C34CC5CC(CC3C5)C4)nc2n(CCC)c1=O [ROLOFYLLINE]
Population Apoptotic (%) [1]: 67% | Population Fragmented Nuclei (%) [1]: 13% | Population Healthy Nuclei (%) [1]: 55% | Population Hoechst High Intensity Objects (%) [1]: 9% | Population Membrane Permeable-Phenotype (%) [1]: 24% | Population Mitochondria Different-Phenotype (%) [1]: 10% | Population Mitotic Cells (%) [1]: 32% | Population Normal (%) [1]: 90% | Population Pyknosed Nuclei (%) [1]: 31% | Population Tubulin-Different-Phenotype (%) [1]: 63% | Total Cell Count [1]: 98 | Population Apoptotic (%) [2]: 71% | Population Fragmented Nuclei (%) [2]: 4% | Population Healthy Nuclei (%) [2]: 88% | Population Hoechst High Intensity Objects (%) [2]: 3% | Population Membrane Permeable-Phenotype (%) [2]: 12% | Population Mitochondria Different-Phenotype (%) [2]: 15% | Population Mitotic Cells (%) [2]: 28% | Population Normal (%) [2]: 96% | Population Pyknosed Nuclei (%) [2]: 7% | Population Tubulin-Different-Phenotype (%) [2]: 20% | Total Cell Count [2]: 81 | Population Apoptotic (%) [3]: 46% | Population Fragmented Nuclei (%) [3]: 13% | Population Healthy Nuclei (%) [3]: 42% | Population Hoechst High Intensity Objects (%) [3]: 13% | Population Membrane Permeable-Phenotype (%) [3]: 23% | Population Mitochondria Different-Phenotype (%) [3]: 37% | Population Mitotic Cells (%) [3]: 53% | Population Normal (%) [3]: 86% | Population Pyknosed Nuclei (%) [3]: 43% | Population Tubulin-Different-Phenotype (%) [3]: 88% | Total Cell Count [3]: 137 | Population Apoptotic (%) [4]: 55% | Population Healthy Nuclei (%) [4]: 74% | Population Hoechst High Intensity Objects (%) [4]: 3% | Population Membrane Permeable-Phenotype (%) [4]: 46% | Population Mitochondria Different-Phenotype (%) [4]: 73% | Population Mitotic Cells (%) [4]: 44% | Population Normal (%) [4]: 96% | Population Pyknosed Nuclei (%) [4]: 12% | Population Tubulin-Different-Phenotype (%) [4]: 100% | Total Cell Count [4]: 99 | Population Apoptotic (%) [5]: 31% | Population Fragmented Nuclei (%) [5]: 20% | Population Healthy Nuclei (%) [5]: 56% | Population Hoechst High Intensity Objects (%) [5]: 13% | Population Membrane Permeable-Phenotype (%) [5]: 39% | Population Mitochondria Different-Phenotype (%) [5]: 9% | Population Mitotic Cells (%) [5]: 68% | Population Normal (%) [5]: 86% | Population Pyknosed Nuclei (%) [5]: 23% | Population Tubulin-Different-Phenotype (%) [5]: 73% | Total Cell Count [5]: 109 | Population Apoptotic (%) [6]: 40% | Population Fragmented Nuclei (%) [6]: 7% | Population Healthy Nuclei (%) [6]: 88% | Population Hoechst High Intensity Objects (%) [6]: 5% | Population Membrane Permeable-Phenotype (%) [6]: 6% | Population Mitochondria Different-Phenotype (%) [6]: 11% | Population Mitotic Cells (%) [6]: 60% | Population Normal (%) [6]: 94% | Population Pyknosed Nuclei (%) [6]: 4% | Population Tubulin-Different-Phenotype (%) [6]: 15% | Total Cell Count [6]: 83 | Population Apoptotic (%) [7]: 36% | Population Fragmented Nuclei (%) [7]: 17% | Population Healthy Nuclei (%) [7]: 43% | Population Hoechst High Intensity Objects (%) [7]: 13% | Population Membrane Permeable-Phenotype (%) [7]: 31% | Population Mitochondria Different-Phenotype (%) [7]: 39% | Population Mitotic Cells (%) [7]: 63% | Population Normal (%) [7]: 86% | Population Pyknosed Nuclei (%) [7]: 39% | Population Tubulin-Different-Phenotype (%) [7]: 87% | Total Cell Count [7]: 128 | Population Apoptotic (%) [8]: 56% | Population Fragmented Nuclei (%) [8]: 9% | Population Healthy Nuclei (%) [8]: 58% | Population Hoechst High Intensity Objects (%) [8]: 5% | Population Membrane Permeable-Phenotype (%) [8]: 41% | Population Mitochondria Different-Phenotype (%) [8]: 81% | Population Mitotic Cells (%) [8]: 43% | Population Normal (%) [8]: 94% | Population Pyknosed Nuclei (%) [8]: 31% | Population Tubulin-Different-Phenotype (%) [8]: 100% | Total Cell Count [8]: 120 | Population Apoptotic (%) [9]: 31% | Population Fragmented Nuclei (%) [9]: 28% | Population Healthy Nuclei (%) [9]: 55% | Population Hoechst High Intensity Objects (%) [9]: 14% | Population Membrane Permeable-Phenotype (%) [9]: 23% | Population Mitochondria Different-Phenotype (%) [9]: 3% | Population Mitotic Cells (%) [9]: 68% | Population Normal (%) [9]: 85% | Population Pyknosed Nuclei (%) [9]: 15% | Population Tubulin-Different-Phenotype (%) [9]: 58% | Total Cell Count [9]: 118 | Population Apoptotic (%) [10]: 0% | Population Fragmented Nuclei (%) [10]: 25% | Population Healthy Nuclei (%) [10]: 73% | Population Hoechst High Intensity Objects (%) [10]: 13% | Population Membrane Permeable-Phenotype (%) [10]: 34% | Population Mitochondria Different-Phenotype (%) [10]: 5% | Population Mitotic Cells (%) [10]: 100% | Population Normal (%) [10]: 86% | Population Pyknosed Nuclei (%) [10]: 1% | Population Tubulin-Different-Phenotype (%) [10]: 70% | Total Cell Count [10]: 87 | Population Apoptotic (%) [11]: 62% | Population Fragmented Nuclei (%) [11]: 31% | Population Healthy Nuclei (%) [11]: 46% | Population Hoechst High Intensity Objects (%) [11]: 17% | Population Membrane Permeable-Phenotype (%) [11]: 26% | Population Mitochondria Different-Phenotype (%) [11]: 51% | Population Mitotic Cells (%) [11]: 37% | Population Normal (%) [11]: 82% | Population Pyknosed Nuclei (%) [11]: 21% | Population Tubulin-Different-Phenotype (%) [11]: 86% | Total Cell Count [11]: 134 | Population Apoptotic (%) [12]: 50% | Population Fragmented Nuclei (%) [12]: 37% | Population Healthy Nuclei (%) [12]: 57% | Population Hoechst High Intensity Objects (%) [12]: 50% | Population Membrane Permeable-Phenotype (%) [12]: 21% | Population Mitochondria Different-Phenotype (%) [12]: 34% | Population Mitotic Cells (%) [12]: 50% | Population Normal (%) [12]: 50% | Population Pyknosed Nuclei (%) [12]: 5% | Population Tubulin-Different-Phenotype (%) [12]: 82% | Total Cell Count [12]: 160
